Results pooled from the literature.
Compare with care: the assays were run in different laboratories.
Target: Cyclin-dependent kinase 18 (CDK18, Homo sapiens, UniProt Q07002)

`CN(C)c1ncnc(-c2ccc3nc(Nc4cc(CN5CCN(C(=O)CC(F)(F)F)CC5)ccn4)[nH]c3c2)c1Cl` gave a remaining binding of 100% (cell-free assay; competition with immobilised ligand; 1 µM).
`CN1CCN(c2ccc(Nc3nccc(-c4ccccc4)n3)cc2C(F)(F)F)CC1` has a remaining binding of 23% (binding; 10 µM).
`FC(F)(F)Oc1cccc(-c2cnc3ccc(-c4ccncc4)nn23)c1` gave a remaining binding of 46% (cell-free assay; competition with immobilised ligand; 5 µM).
With `O=c1nc(-c2ccccn2)sc2ccccc12` the remaining binding was 94% (binding; competition with immobilised ligand; 1 µM).
`O=C(NCCCN1CCOCC1)c1ccc(Nc2nccc(-c3cc4ccccc4s3)n2)cc1` has a remaining binding of 99% (binding; competition with immobilised ligand; 1 µM).
With `O=C1CCc2cc(Nc3cc(OC4CCOCC4)c([N+](=O)[O-])cc3Cl)ccc2N1` the remaining binding was 100% (cell-free assay; competition with immobilised ligand; 1 µM).
With `Nc1ncc2c(n1)-c1c([nH]c3ccc(C#CC4CC4)cc13)CCCC2` the remaining binding was 100% (binding; competition with immobilised ligand; 1 µM).
The remaining binding of `O=C(Nc1ccc(Oc2ccc(F)cc2)cc1)N1CCc2ncccc2[C@H]1c1ccc(F)cc1` is reported as 98% (cell-free assay; competition with immobilised ligand; 1 µM).
`C=CC(=O)N1CCC(C(=O)NCC(=O)N2CCN(c3nc(-c4cnc(N)nc4C(F)F)nc(N4CCOCC4)n3)CC2)CC1` gave a remaining binding of 95% (binding; competition with immobilised ligand; 1 µM).
`CC1CCCN1c1nccc(-c2cnn3ncccc23)n1` (stereo not shown) has a remaining binding of 100% (binding; 1 µM).
The remaining binding of `c1cncc(-c2cccc(Nc3nccc(NC4CCCCC4)n3)c2)c1` is reported as 100% (binding; competition with immobilised ligand; 10 µM).
For `CCOC(=O)c1cc2cc(-c3cc(C(=O)NCc4ccc(C(=O)O)cc4)nn3C)ccc2[nH]1`, the remaining binding was 100% (cell-free assay; competition with immobilised ligand; 0.1 µM).
The remaining binding of `CN(CCCC(F)(F)F)c1nccc(-c2cnn3ncccc23)n1` is reported as 52% (binding; 1 µM).
The remaining binding of `COc1cnc(Nc2cccc(S(N)(=O)=O)c2)nc1N1CCN(c2ccccc2)C(=O)C1` is reported as 100% (binding; competition with immobilised ligand; 1 µM).
`N[C@H]1CCN(c2nccc(-c3cnn4ncccc34)n2)C1` has a remaining binding of 100% (binding; 1 µM).
The remaining binding of `O=C(Nc1c[nH]nc1C(=O)NC1CCNCC1)c1cc(F)cc(F)c1` is reported as 78% (binding; competition with immobilised ligand; 1 µM).
`C[C@H]1CCN(c2nccc(-c3cnn4ncccc34)n2)C1` has a remaining binding of 100% (binding; 1 µM).
For `O=C(c1ccc(Nc2ncc(Cl)c(-c3ccc(Cl)s3)n2)cc1)N1CCC(N2CCCC2)CC1`, the remaining binding was 43% (binding; competition with immobilised ligand; 1 µM).
With `Cc1cnn2ncc(-c3ccnc(N(C)C)n3)c2c1` the remaining binding was 100% (binding; 1 µM).
For `CC1=C(C#N)[C@@H](c2ccc3[nH]nc(C)c3c2)C(C#N)=C(c2ccc(Cl)cc2)N1`, the remaining binding was 100% (cell-free assay; competition with immobilised ligand; 1 µM).
`COc1ccnn2ncc(-c3ccnc(N(C)C)n3)c12` has a remaining binding of 100% (binding; 1 µM).
`Cc1cnc(Nc2ccc(C(=O)N3CCC(N4CCCC4)CC3)cc2)nc1-c1cc2ccccc2s1` gave a remaining binding of 100% (binding; competition with immobilised ligand; 1 µM).
